Assay outcomes from PubChem BioAssay.
Only some compounds are listed: those with a hit (about 1.6% of all), similar ones and a draw of the others.
Neddylation inh = cullin neddylation inhibition. P61081+Q13564. hit rate 0.58% among 360,000. TR-FRET cullin neddylation, biochemical. calls only at 25 µM; in the data active means inhibition above about 36%
Target sequence (P61081 whole entry, looked up): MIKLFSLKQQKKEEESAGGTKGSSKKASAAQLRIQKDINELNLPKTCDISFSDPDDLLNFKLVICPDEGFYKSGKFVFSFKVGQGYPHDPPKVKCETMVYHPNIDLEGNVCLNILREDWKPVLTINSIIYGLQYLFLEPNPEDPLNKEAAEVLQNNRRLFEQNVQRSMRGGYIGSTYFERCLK
Target sequence (Q13564 whole entry, looked up): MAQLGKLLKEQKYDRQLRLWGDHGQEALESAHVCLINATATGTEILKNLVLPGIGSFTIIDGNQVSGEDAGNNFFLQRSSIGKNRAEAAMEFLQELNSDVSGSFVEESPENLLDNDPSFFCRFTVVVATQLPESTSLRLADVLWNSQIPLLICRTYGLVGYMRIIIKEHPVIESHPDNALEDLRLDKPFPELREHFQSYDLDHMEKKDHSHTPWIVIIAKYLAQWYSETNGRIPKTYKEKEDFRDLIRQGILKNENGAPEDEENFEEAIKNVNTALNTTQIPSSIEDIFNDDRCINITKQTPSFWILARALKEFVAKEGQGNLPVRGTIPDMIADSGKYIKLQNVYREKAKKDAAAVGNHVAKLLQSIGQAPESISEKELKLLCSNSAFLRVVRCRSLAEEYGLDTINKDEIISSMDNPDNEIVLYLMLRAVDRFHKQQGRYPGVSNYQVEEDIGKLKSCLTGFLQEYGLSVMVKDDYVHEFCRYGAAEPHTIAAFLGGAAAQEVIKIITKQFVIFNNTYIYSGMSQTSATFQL
Apaf1 inhib = blocks human Apaf-1 apoptosome activity | O14727 | inhibition, % at 20 µM | reconstituted apoptosome caspase-3 activity, DEVD-Rh110 fluorescence | AID 489030 | hit rate 0.71% among 330,000; active means inhibition of at least 40% at 20 µM
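Material: reconstituted apoptosome with Apaf-1, cytochrome c, caspase-9, procaspase-3, dATP; medium: pH 7.5 Hepes buffer with CHAPS, BSA, DTT; also added: cytochrome c and DEVD-Rh110 substrate; timing: 30 min plus 50 min, RT; signal: Rh110 fluorescence intensity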
RAD54 branch = blocks human RAD54 Holliday junction branch migration; FAM/BHQ fluorescence; AID 602329; hit rate 0.14% among 360,000; inhibition, % at 10.4 µM;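 active means mean normalized replicate activity at least 40 and at least half of replicates scoring 40 or more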;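 further: inhibitors cause a drop in the FAM fluorescence signal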
RAD52 inh = inhibitors of human RAD52 DNA annealing | hit rate 0.46% among 360,000 | P43351 | inhibition, % at 18.7 µM | AID 651710 | recombinant RAD52 DNA annealing, FRET fluorescence;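 active means every replicate showing at least 50% inhibition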
DNA FID counter = counter-screen for HCV NS3 helicase inhibitors: DNA intercalator displacement. DNA fluorescent intercalator displacement, fluorescence. inhibition, % at 7.9 µM. hit rate 0.17% among 290,000. AID 1845; in the data active means inhibition above about 37%;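 further: higher means more ethidium bromide displaced from hairpin DNA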
UBC13 inh = blocks human UBC13 polyubiquitin chain formation; hit rate 0.47% among 330,000; TR-FRET; inhibition, % at 20 µM; P61088; in the data active means inhibition above about 45%, passing the limit was not always enough
Casp3 UBC13 ctr = inhibits human caspase-3 in UBC13 counter-screen. shares compounds with UBC13 inh. Recombinant caspase-3, Caspase-Glo 3/7 luminescence, 60 min. inhibition, % at 20 µM. hit rate 4% among 1,400. AID 488856;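 active means mean inhibition across replicates above about 26%, limit read from the data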
UBC13 confirm = human UBC13 polyubiquitin inhibition, confirmed; shares compounds with UBC13 inh; UBC13 polyubiquitination, TR-FRET, biochemical; inhibition, % at 10 µM; hit rate 68% among 1,400; AID 488859; in the data active means inhibition above about 45%
Apaf-1 inh conf = Apaf-1 inhibition, single-dose confirmed | shares compounds with Apaf1 inhib | reconstituted apoptosome, caspase-3 DEVD-Rh110 fluorescence | inhibition, % at 20 µM | hit rate 25% among 1,800;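 active means mean inhibition of at least 40% at 20 µM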
Rh110 quench = interferes with Rh110 fluorescence, flagging false Apaf-1 inhibitors; activation (fluorescence interference), % at 20 µM; shares compounds with Apaf1 inhib; AID 504615; Rh110 fluorescence interference, quenched caspase reaction; 1,800 tested, under 10 active;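 active means signal rise of 40% or more at 20 µM, treated as a fluorescence artifact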
Fluor interf inh = shows fluorescence interference in the Apaf-1 inhibitor assay format | shares compounds with Apaf1 inhib | fluorescence interference counterscreen, Apaf-1 assay format | IC50, µM | 460 tested, under 10 active | AID 588538; call rule not given here
A number is an active result; n = inactive; x = no result shown.

SMILES | Neddylation inh | Apaf1 inhib | RAD54 branch | RAD52 inh | DNA FID counter | UBC13 inh | Casp3 UBC13 ctr | UBC13 confirm | Apaf-1 inh conf | Rh110 quench | others
FC(F)(F)c1cc(CCN2CCNC[C@@H]2Cc2ccccc2)cc(C(F)(F)F)c1 | n | 57 | n | n | x | 64 | n | 51 | n | n
O=C(c1ccc(Br)o1)N1CCN(c2ccc3nnc(-c4ccccc4)n3n2)CC1 | n | n | n | n | n | n | x | x | x | x
Cc1nc(C)c(NC(=O)N2CCc3ccccc32)cc1NC(=O)N1CCc2ccccc21 | n | n | n | x | n | n | x | x | x | x
COc1cc2sc(-c3ccccc3OC)c(-c3ccc(OCCN4CCCCC4)cc3)c2cc1OC | n | 66 | n | n | x | 76 | n | 74 | n | n
COCC(=O)N1CC2(C1)[C@H](c1ccc(-c3ccccc3)cc1)[C@H](CO)N2C(=O)COC | x | x | x | n | x | x | x | x | x | x
CN(C)CCCN(C(=O)c1ccc(S(=O)(=O)N2CCc3ccccc3C2)cc1)c1nc2ccc(F)cc2s1 | n | 70 | n | n | 41 | 55 | n | 99 | 46 | n | Fluor interf inh=n
CCCCCCCCCCC[N+](C)(C)CC/C=C1/c2ccccc2Sc2ccc(Cl)cc21 | n | 75 | n | x | n | 106 | n | 118 | 88 | n | Fluor interf inh=n
Cc1cccc(S(=O)(=O)N2CC[C@@H]3[C@@H](CO)Nc4ccc(C#Cc5cccnc5)cc4[C@@H]32)c1 | x | x | x | n | x | x | x | x | x | x
COc1ccc(C[C@H]2CN3C(=NC[C@@H]3C(C)C)N2C[C@H](C)NC(=O)c2ccc(C)c(Br)c2)cc1 | n | 48 | n | n | n | 54 | n | n | n | n
O=C(C=Cc1ccco1)c1ccc([N+](=O)[O-])cc1 | n | x | n | n | x | x | x | x | x | x
COc1ccccc1-c1sc2cc3c(cc2c1-c1ccc(OCCN2CCCCC2)cc1)OCO3 | n | 59 | n | n | x | 77 | n | 69 | n | n
C[C@H](CO)N1C[C@H](C)[C@@H](CN(C)Cc2ccc(Cl)c(Cl)c2)OCCCC[C@H](C)Oc2ccc(NC(=O)Nc3cccc4ccccc34)cc2C1=O | x | x | n | n | x | x | x | x | x | x
C[C@@H]1CCCCO[C@H](CN(C)CC2CC2)[C@H](C)CN([C@@H](C)CO)C(=O)c2cc(NS(=O)(=O)c3cccs3)ccc2O1 | x | x | x | n | x | x | x | x | x | x
CC(=O)Oc1ccc(C#C/C=C2\c3ccccc3C(=O)N2c2ccccc2)cc1 | n | n | n | x | x | n | x | x | x | x
COc1cc(OC)c2c(-c3ccccc3)cc(=O)oc2c1C(CCN1CCCCC1)c1ccc(N(C)C)cc1 (stereo not given) | n | 54 | n | x | x | 51 | n | n | n | n
O=C(O)CC(C(=O)O)N1C(=O)/C(=C/C=C/c2ccco2)SC1=S (stereo not given) | n | 85 | n | n | n | 74 | n | 48 | 49 | n | Fluor interf inh=n
COc1cc2[nH]c(=O)n3nc(-c4ccccc4)nc3c2cc1OC | x | n | x | x | n | n | x | x | x | x
COc1ccc(C(CNC(=O)COc2c(C)cc(C)cc2C)N2CCOCC2)cc1 (stereo not given) | n | 66 | n | n | x | 51 | n | n | 45 | n | Fluor interf inh=n
Cc1ccccc1-c1ccc2c(c1)O[C@@H](CN(C)C(=O)Nc1ccc(F)cc1)[C@@H](C)CN([C@@H](C)CO)S2(=O)=O | x | x | n | n | x | x | x | x | x | x
N=c1n(CC(=O)c2ccc(Br)cc2)c2ccccc2n1Cc1ccccc1 | n | 53 | n | n | x | 57 | n | 61 | n | n
CC[C@@H](C)[C@@H]1CN([C@@H](C)CN2CCC[C@H]2CN2C(N)=NC[C@@H]2Cc2ccccc2)C(=N)N1CCCC1CCCC1 | n | 62 | n | n | x | 71 | n | 73 | n | n
CCCCCc1cc(=O)oc2c(C(CCN3CCCC(C)C3)c3cc(OC)c(OC)c(OC)c3)c(OC)cc(OC)c12 (stereo not given) | n | 60 | n | x | x | 67 | n | n | n | n
COc1ccc(CCn2c(=N)c(C(=O)NCc3ccco3)cc3c(=O)n4ccccc4nc32)cc1OC | n | x | x | n | x | x | x | x | x | x
COc1cccc(CNC(=O)[C@H]2[C@H](CO)[C@H]3Cn4c(ccc(-c5ccncc5)c4=O)[C@H]3N2C)c1 | x | x | n | n | x | x | x | x | x | x
COC(=O)c1c(NC(=O)c2nc3ccccc3s2)sc2c1CC(C)(C)NC2(C)C | n | 58 | n | n | n | 97 | n | 87 | n | n
SMILES | Neddylation inh | Apaf1 inhib | RAD54 branch | RAD52 inh | DNA FID counter | UBC13 inh | Casp3 UBC13 ctr | UBC13 confirm | Apaf-1 inh conf | Rh110 quench | others
CN1CCN(C(=O)C[C@H]2CC[C@@H]3[C@H](COC[C@@H](O)CN3C(=O)Nc3ccc(F)cc3)O2)CC1 | x | x | n | n | x | x | x | x | x | x
O=C(C1CCC1)N1CC2(C1)[C@@H](c1ccccc1)[C@H](CO)N2C(=O)CC1CC1 | x | x | x | n | x | x | x | x | x | x
CCNc1c([N+](=O)[O-])c(=O)oc2ccccc12 | n | n | x | n | n | n | x | x | x | x
O=C(COc1ccccc1)NNC(=O)c1ccc(Cl)cc1 | n | n | n | n | x | n | x | x | x | x
CCC[C@@H](CN1CCC[C@H]1CN1C(N)=NC[C@H]1C(C)C)N1C[C@@H](Cc2ccccc2)N(CCCC2CCCC2)C1=N | n | 46 | n | n | x | 65 | n | 47 | n | n
C#CCOCCOCCOCCNc1nc(N2CCOCC2)nc(N2CCN(C(=O)[C@H](CCCCN)n3cc(CN)nn3)CC2)n1 | n | 49 | n | n | x | 96 | n | 89 | n | n
CNC[C@@H]1Oc2ccc(NS(=O)(=O)c3ccc(F)cc3)cc2CC(=O)N([C@H](C)CO)C[C@H]1C | x | x | n | n | x | x | x | x | x | x
Cc1noc(C)c1NC(=O)Nc1ccc2c(c1)C(=O)N([C@@H](C)CO)C[C@H](C)[C@H](CN(C)Cc1ccc(C(F)(F)F)cc1)OCCCC[C@H](C)O2 | x | x | n | n | x | x | x | x | x | x
COC(=O)C[C@H]1C[C@@H]2c3cc(NC(=O)Nc4ccccc4F)ccc3O[C@@H]2[C@H](CO)O1 | x | x | n | n | x | x | x | x | x | x
COc1ccc(-c2sc3cc4c(cc3c2C#CC2(N)CCCCC2)OCO4)cc1 | n | 72 | n | n | x | 85 | n | 89 | n | n
